Each structure is given as a SMILES string.

The series in a line: Toxicity liver stage against HepG2, at 10uM. The format is cell-based. The arrangement: test concentration 10 uM, cell line HepG2-A16-CD81EGFP. The settings on record: human, HepG2-A16-CD81EGFP cells; read-out: INHIBITION
The essentials: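 Uninfected HepG2-A16-CD81EGFP cells, 3 × 10^3 per well, 1536-well, plated on prespotted compound at 10 μM final, parasite-free screening media added to match infected plates; puromycin 10 μM positive, DMSO 0.5% negative; run in parallel with 48 h PbLuc assay at 37 °C, 5% CO2; viability by CellTiter-Glo luminescence, normalized to controls.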
Regarding `CC(C)Oc1ncc(C(=O)N2CCC(N(C)C)CC2)cc1Cl`, the cytotoxicity at 10 µM is -4.09%.

For the compound `CNc1cc(C)nc(N2CCC3(CC2)[C@H](O)C[C@@H]3OC)n1`, the cytotoxicity at 10 µM was -6.72%.

With `CC(C)C(NC(=O)c1ccc(Cl)cc1Cl)C(=O)Nc1ccn(C)n1` (stereo not given), the cytotoxicity at 10 µM is 1.5%.

`Cc1cc(CNC2CCCN(c3cccnn3)C2)no1` (stereo not given): the cytotoxicity at 10 µM is -15%.

In the case of `O=C(CCc1ccncc1)NCCOc1ncc(Cl)cc1Cl`, the cytotoxicity at 10 µM is -2.56%.

In the case of `COCCN(C)CCN1CC2(CCN(C3CCSC3)CC2)OC1=O` (stereo not given), the cytotoxicity at 10 µM was -2.28%.

For the compound `CCOC(=O)[C@H]1[C@@H](O)C(=O)N(C)C12CCN(C(=O)OC)CC2`, the cytotoxicity at 10 µM is -0.817%.

As to `O=C(O)c1cn2cc(C(F)(F)F)ccc2n1`, the cytotoxicity at 10 µM was determined as 3.52%.

Consider `Cc1ccnc(N2CCN(Cc3ccccc3)CC(O)C2)c1` (stereo not given), for which the cytotoxicity at 10 µM is -1.88%.

On to `CC(=O)N1C(CN2CCCC2)C[C@@H]2CN(C(=O)c3ccoc3)CC[C@@H]21` (stereo not given in full), for which the cytotoxicity at 10 µM was -0.655%.

Consider `O=C(c1ccsc1)N1CCc2c(COCC3CC3)cncc2C1`, for which the cytotoxicity at 10 µM came out at 1.65%.

For the compound `CC(C)Cc1cc(C(=O)NCC2CCCN(c3ccccn3)C2)on1` (stereo not given), the cytotoxicity at 10 µM was 0.101%.

As for `COc1cccc(CN2CCCC2c2ccc[nH]2)c1` (stereo not given), the cytotoxicity at 10 µM is -1.38%.

Take `O=C(NC1CCS(=O)(=O)C1)c1ccc(SCc2cscn2)cc1` (stereo not given): the cytotoxicity at 10 µM was -1.23%.

For `CN(C)C(=O)[C@H]1C[C@H]2OCC[C@H]2N(Cc2ccc3c(c2)OCO3)C1`, the cytotoxicity at 10 µM is -71.3%.

With `Cc1nc(-c2ccco2)ccc1C(=O)N1CCc2nnc(N)cc2C1`, the cytotoxicity at 10 µM is -7.09%.

Regarding `CCNC(=O)N(Cc1ccoc1)C1CCCCC1`, the cytotoxicity at 10 µM was -0.986%.

Turning to `COc1cccc(N2CCN(C(=O)c3ccc(=O)n(C)c3)CC2)c1`, the cytotoxicity at 10 µM was -7.81%.

With `COc1ncccc1CNC(=O)N(Cc1ccccc1F)C1CC1`, the cytotoxicity at 10 µM is 2.99%.

In the case of `Cn1cnnc1C1CCCN(C(=O)c2ccc3c(c2)OCCO3)C1` (stereo not given), the cytotoxicity at 10 µM is -11%.

As to `O=C(CN(CC1CCC1)CC(F)(F)F)N1CCCC1`, the cytotoxicity at 10 µM came to 1.84%.

`CC(C)COCC1CN(Cc2ccc3c(c2)OCO3)Cc2ncn(C)c21` (stereo not given): the cytotoxicity at 10 µM was -10.7%.

Take `COc1ccc(C(=O)NC2CC2)c(OC2CCN(C(C)CO)CC2)c1` (stereo not given): the cytotoxicity at 10 µM was -7.71%.

As for `CNC(=O)c1ccc(NC(=O)NC(C)c2cc(C)oc2C)c(C)c1` (stereo not given), the cytotoxicity at 10 µM is -10.6%.

As for `Nc1cc(N2CCC(c3cc(Cc4ccccc4)n[nH]3)CC2)ccn1`, the cytotoxicity at 10 µM stood at 24.6%.

For `Cc1ncccc1CNC1CCCN(Cc2noc(C3CC3)n2)C1` (stereo not given), the cytotoxicity at 10 µM is -1.34%.

Regarding `Cc1ccc(C(=O)O)cc1-c1cccc2c1CCNC2`, the cytotoxicity at 10 µM came out at 7.56%.

On to `COCC1CCN(C(=O)c2cc(-c3ccco3)nc3c(Cl)cccc23)C1` (stereo not given), for which the cytotoxicity at 10 µM amounted to 1.12%.

As for `Cn1nccc1-c1ncc2c(c1C(=O)O)CCN(Cc1cccnc1)C2`, the cytotoxicity at 10 µM is 8.07%.

As for `Cc1noc(C)c1CCC(=O)N1CCOCC1CCc1cnccn1` (stereo not given), the cytotoxicity at 10 µM is -3.37%.

`COC1CCCOC12CCN(C(=O)NCc1ccco1)CC2` (stereo not given): the cytotoxicity at 10 µM was -15.3%.

As to `CN(C)[C@@H]1CCN(C(=O)Cc2ccc(F)cc2)[C@H]1Cc1cnn(C)c1`, the cytotoxicity at 10 µM was determined as 4.58%.

For `COCC1CN(C(=O)Cc2ccccn2)Cc2ncnn2C1` (stereo not given), the cytotoxicity at 10 µM is -2.47%.

Turning to `COc1ccnc(N2C[C@H]3CC[C@@H](C2)N(CC2CC2)C3)n1`, the cytotoxicity at 10 µM was -0.65%.

`COc1ccc(C2CC(=O)Nc3nc(N4CCOCC4)sc32)cc1` (stereo not given): the cytotoxicity at 10 µM amounted to 10.8%.

For `CC1CCCCN1CCNC(=O)c1ccn(-c2cccc(F)c2)n1` (stereo not given), the cytotoxicity at 10 µM is -26%.

As for `CS(=O)(=O)c1ccccc1-n1cc(NC(=O)CC(F)(F)F)cn1`, the cytotoxicity at 10 µM turned out to be 1.42%.

Regarding `Cc1cc(NCc2cc3n(n2)CCCN(C(=O)N(C)C)C3)ncn1`, the cytotoxicity at 10 µM is -11.4%.

Take `O=C(c1ccncc1)N1CCc2onc(CN3CCCC3)c2C1`: the cytotoxicity at 10 µM is -3.7%.

On to `CC(=O)N1CCC(c2nc3ccc(NC4CCC4)cn3n2)CC1`, for which the cytotoxicity at 10 µM was -107%.

Take `CCN1CCN(C(=O)C2CC(=O)N(c3cnn(C(C)C)c3)C2)CC1` (stereo not given): the cytotoxicity at 10 µM was 5.61%.

In the case of `CCOc1cc(CNC(=O)NC2CC=CC2)ccc1OC(F)F`, the cytotoxicity at 10 µM was -42.4%.

As for `c1cc2c(cc1-c1noc3c1CN(C1CCC1)CC3)OCO2`, the cytotoxicity at 10 µM is -18.4%.

In the case of `N#CC1Sc2nnc(-c3ccccc3F)n2N=C1N` (stereo not given), the cytotoxicity at 10 µM was -0.634%.

In the case of `CCn1nc(C)c(S(=O)(=O)Nc2cccc(C(=O)O)c2C)c1C`, the cytotoxicity at 10 µM was -0.731%.

In the case of `Cc1cccc(NC2CCN(C(=O)Nc3cn[nH]c3)CC2)n1`, the cytotoxicity at 10 µM is -26.7%.

With `COCC(=O)N1CCC2(CCCN(Cc3ccc(Cl)cc3)CC2)CC1`, the cytotoxicity at 10 µM is -0.153%.

In the case of `Cc1ccc(-n2cc(C)cn2)c(NC(=O)NC2(C)CCOC2)c1` (stereo not given), the cytotoxicity at 10 µM is -43.2%.

On to `O=C(NC[C@H]1OC[C@@H]2CCN(c3ncccn3)C[C@@H]21)c1ccnnc1`, for which the cytotoxicity at 10 µM was determined as 7.37%.

Take `O=C(CCCc1ccc(Cl)cc1)N1CCN(C(=O)c2ccc[nH]2)CC1`: the cytotoxicity at 10 µM worked out at 10.7%.

With `Cc1cc(NCCNS(=O)(=O)c2cccc(Cl)c2)nc(C)n1`, the cytotoxicity at 10 µM amounted to 2.9%.

For the compound `Cc1cc(C)cc(N2CCN(Cc3cccnc3)CC2=O)c1`, the cytotoxicity at 10 µM was 5.02%.

As to `COCCNC(=O)C1CCCN1S(=O)(=O)c1sc(=O)[nH]c1C` (stereo not given), the cytotoxicity at 10 µM was found to be 2.17%.

For the compound `Cc1nc(C(=O)N2CCN(c3ncccn3)[C@@H]3CS(=O)(=O)C[C@@H]32)cs1`, the cytotoxicity at 10 µM stood at 6.12%.

Regarding `O=C(c1ccnnc1)N1C[C@@H]2CC[C@H](Oc3cccc(F)c3)[C@@H]2C1`, the cytotoxicity at 10 µM came to 2.37%.

Take `COc1ccc(OC)c(-c2nc(CN(C)Cc3nncn3C)c(C)o2)c1`: the cytotoxicity at 10 µM was -9.57%.

On to `c1cc(-c2cnc(NC3CC3)nc2[C@H]2CCCO2)ccn1`, for which the cytotoxicity at 10 µM is 9.83%.

In the case of `c1cc(NC2CC3(CCN(Cc4cc[nH]n4)C3)C2)ncn1` (stereo not given), the cytotoxicity at 10 µM was -4.71%.

For `CSC(C)(C)CNC(=O)NCC[S+]([O-])c1ccccc1F` (stereo not given), the cytotoxicity at 10 µM was -11.6%.

In the case of `Cc1cccnc1CC(C)Nc1ncc(C)c(N(C)C)n1` (stereo not given), the cytotoxicity at 10 µM was found to be 12.1%.

In the case of `O=C(NCC1Cn2nnc(-c3ccccc3)c2CO1)c1ccc[nH]1` (stereo not given), the cytotoxicity at 10 µM is -1.2%.

With `CCOc1ccc(CN(C)C(=O)c2nc(N3CCCC3)ncc2Cl)cc1`, the cytotoxicity at 10 µM was -33%.

For the compound `CC(C)N(C)CC(=O)NCc1ccccc1N1CCN(C)CC1`, the cytotoxicity at 10 µM was -7.85%.

`Cc1ccc(C(=O)N2C[C@@H]3OCCN(CC4CCCC4)[C@@H]3C2)cn1`: the cytotoxicity at 10 µM was -76%.

On to `C=C(C)COc1ccccc1CNCCc1cc(O)nc(C)n1`, for which the cytotoxicity at 10 µM is -1.6%.

As for `CC(C)(C)n1cc(C2=CCN(CCNC(N)=O)CC2)cn1`, the cytotoxicity at 10 µM was -3.51%.

For the compound `CCCN(Cc1cnn(C)c1)CC1CCCN(S(C)(=O)=O)C1` (stereo not given), the cytotoxicity at 10 µM is 15.1%.

Take `O=C(c1cc2c(s1)CCC2)N1CCC(c2ccncc2)CC1`: the cytotoxicity at 10 µM was found to be 39.7%.

In the case of `CCCn1nc2c(cc1=O)CN(C(C)C(=O)Nc1nccs1)CC2` (stereo not given), the cytotoxicity at 10 µM is -1.99%.

For the compound `Cc1noc(C)c1CN1CCC2(CCN(Cc3cccc(F)c3)CC2)C1`, the cytotoxicity at 10 µM was -122%.

As to `Cc1cc(NC(=O)NCc2nccn2C)ccc1OC(C)C`, the cytotoxicity at 10 µM is -2.74%.

On to `O=S(=O)(c1ccc(F)cc1)N1CCOC[C@H](Oc2cnccn2)C1`, for which the cytotoxicity at 10 µM was 5.88%.

On to `CC(C)n1ncc2cc(NC(=O)N3CCC(N4CCCC4)C3)cnc21` (stereo not given), for which the cytotoxicity at 10 µM is -8.58%.

As for `COc1ccc(-c2noc([C@@H](C)NC(=O)NC(C)(C)C)c2C(=O)O)cc1`, the cytotoxicity at 10 µM was -1.63%.

Consider `Cc1nsc(N2CCN(CC(=O)NCc3ccc(F)cc3)CC2)n1`, for which the cytotoxicity at 10 µM is -6.84%.

Take `COc1c(CNCCNC(=O)c2cccc(C)c2)c(C)nn1C`: the cytotoxicity at 10 µM was -6.64%.

On to `CCn1ccnc1CN1CCN(c2ncnc3ccccc23)CC1`, for which the cytotoxicity at 10 µM is -1.8%.

`CSCCc1c(-c2ccccc2)ncn1[C@H]1C[C@@H](C(=O)O)N(C)C1`: the cytotoxicity at 10 µM was 0.471%.

As to `Cc1nn(C)c(N(C)C)c1CNC(C)c1cccnc1` (stereo not given), the cytotoxicity at 10 µM is -2.8%.

On to `OC(CNc1ncnc2c1CCNCC2)C(F)(F)F` (stereo not given), for which the cytotoxicity at 10 µM is -4.92%.

In the case of `Cn1ccnc1CN1CCCN(Cc2noc(C3CC3)n2)CC1`, the cytotoxicity at 10 µM is -3.33%.

For the compound `CCNc1cc2c(nn1)CCN(C(=O)CCc1c(C)noc1C)C2`, the cytotoxicity at 10 µM was -2.47%.

Turning to `CCN(CC)C(=O)CCn1ncc2c(Cl)cccc21`, the cytotoxicity at 10 µM worked out at 12.4%.

Take `Cc1ccc(C(=O)N2CCCN(C)c3ccc(F)cc32)o1`: the cytotoxicity at 10 µM is -5.26%.

Take `Cc1ccc2c(c1)C(=O)NCC1(CCN(C(=O)c3csc(C)c3)CC1)O2`: the cytotoxicity at 10 µM is -27.7%.

On to `CCCNCc1ccc(-c2ccnc3[nH]ccc23)cc1`, for which the cytotoxicity at 10 µM was 66%.

For `Cc1nc(C)n(CC2CCCN2Cc2cn3ccccc3c2C#N)n1` (stereo not given), the cytotoxicity at 10 µM came to 2.8%.

Regarding `O=C1NCCO[C@H]2CN(C(=O)c3cccs3)CC[C@@H]12`, the cytotoxicity at 10 µM was -107%.

For the compound `CC(C)c1noc(C(C)N2CCN(CCO)CC2)n1` (stereo not given), the cytotoxicity at 10 µM was -2.26%.

On to `CN(C)C[C@H]1OC[C@@H]2CCN(C(=O)NCc3cccc(F)c3)C[C@@H]21`, for which the cytotoxicity at 10 µM worked out at 6.98%.

Consider `Cc1nn(C)cc1CCC(=O)N1CCCC(n2cncn2)C1` (stereo not given), for which the cytotoxicity at 10 µM was 1.9%.

In the case of `CCNC(=O)C1CCN(Cn2nc(-c3ccccc3)oc2=O)CC1`, the cytotoxicity at 10 µM was determined as 11.5%.

As for `Cc1ccc(C)n1C(C)C(=O)N1CCCN(Cc2cscn2)CC1` (stereo not given), the cytotoxicity at 10 µM is -8.36%.

On to `N#CCCN(C(=O)CN1CCCC1c1ccsc1)c1ccccc1` (stereo not given), for which the cytotoxicity at 10 µM was -8.42%.

As for `CN(C)C(=O)C1CN(Cc2ccsc2)Cc2ccnn2C1` (stereo not given), the cytotoxicity at 10 µM is -6.75%.

These data come from ChEMBL document CHEMBL4513216, “Probing the Open Global Health Chemical Diversity Library for Multistage-Active Starting Points for Next-Generation Antimalarials” (ACS Infect Dis, 2020).
